From ChEMBL document CHEMBL1926642, “Relevance of the C-5 position to schweinfurthin induced cytotoxicity” (2011)

Experiments:
Type in all cases: functional
K562 = test: Growth inhibition of human K562 cells after 48 hrs by sulforhodamine B assay; settings: K562, 48 h
HCT-15 = test: Growth inhibition of human HCT15 cells after 48 hrs by sulforhodamine B assay; settings: HCT-15, 48 h
RPMI-8226 = test: Growth inhibition of human RPMI8226 cells after 48 hrs by sulforhodamine B assay; settings: RPMI-8226, 48 h
KM12 = test: Growth inhibition of human KM12 cells after 48 hrs by sulforhodamine B assay; settings: KM12, 48 h
UO-31 = test: Growth inhibition of human UO31 cells after 48 hrs by sulforhodamine B assay; settings: UO-31, 48 h
CCRF-CEM = test: Growth inhibition of human CCRF-CEM cells after 48 hrs by sulforhodamine B assay
A549 = test: Growth inhibition of human A549 cells after 48 hrs by sulforhodamine B assay; settings: A549, 48 h
SF-295 = test: Growth inhibition of human SF295 cells after 48 hrs by sulforhodamine B assay; settings: SF-295, 48 h
NCI-H322M = test: Growth inhibition of human NCI-H322M cells after 48 hrs by sulforhodamine B assay
NCI-H522 = test: Growth inhibition of human NCI-H522 cells after 48 hrs by sulforhodamine B assay; settings: NCI-H522, 48 h
NCI-H23 = test: Growth inhibition of human NCI-H23 cells after 48 hrs by sulforhodamine B assay; settings: NCI-H23, 48 h
NCI-H226 = test: Growth inhibition of human NCI-H226 cells after 48 hrs by sulforhodamine B assay; settings: NCI-H226, 48 h
U-251 = test: Growth inhibition of human U251 cells after 48 hrs by sulforhodamine B assay; settings: U-251, 48 h
HL-60(TB) = test: Growth inhibition of human HL-60(TB) cells after 48 hrs by sulforhodamine B assay; settings: HL-60, 48 h
Summary of the method: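 Run in the NCI 60 cell-line screen as the full 5-dose assay that follows initial single-dose testing; GI50 is read from the dose series.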

NCI-H460 = test: Growth inhibition of human NCI-H460 cells after 48 hrs by sulforhodamine B assay; settings: NCI-H460, 48 h
ACHN = test: Growth inhibition of human ACHN cells after 48 hrs by sulforhodamine B assay
SF-268 = test: Growth inhibition of human SF268 cells after 48 hrs by sulforhodamine B assay; settings: SF-268, 48 h
HOP-62 = test: Growth inhibition of human HOP62 cells after 48 hrs by sulforhodamine B assay; settings: HOP-62, 48 h
BT-549 = test: Growth inhibition of human BT549 cells after 48 hrs by sulforhodamine B assay; settings: BT-549, 48 h
SK-MEL-28 = test: Growth inhibition of human SK-MEL-28 cells after 48 hrs by sulforhodamine B assay; settings: SK-MEL-28, 48 h
COLO 205 = test: Growth inhibition of human COLO205 cells after 48 hrs by sulforhodamine B assay; settings: COLO 205, 48 h
EKVX = test: Growth inhibition of human EKVX cells after 48 hrs by sulforhodamine B assay
SW-620 = test: Growth inhibition of human SW620 cells after 48 hrs by sulforhodamine B assay; settings: SW-620, 48 h
T47D = test: Growth inhibition of human T47D cells after 48 hrs by sulforhodamine B assay
PC-3 = test: Growth inhibition of human PC3 cells after 48 hrs by sulforhodamine B assay; settings: PC-3, 48 h
HCT-116 = test: Growth inhibition of human HCT116 cells after 48 hrs by sulforhodamine B assay; settings: HCT-116, 48 h
HCC 2998 = test: Growth inhibition of human HCC2998 cells after 48 hrs by sulforhodamine B assay; settings: HCC 2998, 48 h
SK-OV-3 = test: Growth inhibition of human SKOV3 cells after 48 hrs by sulforhodamine B assay; settings: SK-OV-3, 48 h
RXF 393 = test: Growth inhibition of human RXF393 cells after 48 hrs by sulforhodamine B assay; settings: RXF 393, 48 h
SNB-75 = test: Growth inhibition of human SNB75 cells after 48 hrs by sulforhodamine B assay; settings: SNB-75, 48 h
[1] = read-out: pLC50 (the source's name) (converted)

SMILES: COc1cc(/C=C/c2cc3c(c(OC)c2)O[C@]2(C)CC[C@@H](O)C(C)(C)[C@H]2C3)cc(O)c1C/C=C(\C)CCC=C(C)C
- GI50 (K562): 1.2 µM
- LC50 (K562): 22.9 µM
- TGI (K562; read-out: pTGI (converted)): 4.07 µM
- GI50 (HCT-15): 1.29 µM
- LC50 (HCT-15): 17.8 µM
- TGI (HCT-15; read-out: pTGI (converted)): 6.03 µM
- GI50 (RPMI-8226): 0.178 µM
- LC50 (RPMI-8226): > 50.1 µM
- TGI (RPMI-8226; read-out: pTGI (converted)): 1.55 µM
- GI50 (KM12): 1.35 µM
- LC50 (KM12): 18.6 µM
- TGI (KM12; read-out: pTGI (converted)): 6.03 µM
- GI50 (UO-31): 1.12 µM
- LC50 (UO-31): 21.9 µM
- TGI (UO-31; read-out: pTGI (converted)): 7.59 µM
- GI50 (CCRF-CEM): 1.41 µM
- LC50 (CCRF-CEM): > 50.1 µM
- TGI (CCRF-CEM; read-out: pTGI (converted)): 13.8 µM
- LC50 (A549): 28.2 µM
- GI50 (A549; read-out: GI50): 2.45 µM
- GI50 (A549; read-out: pGI50 (converted)): 2.45 µM
- TGI (A549; read-out: pTGI (converted)): 10.5 µM
- LC50 (SF-295): 3.89 µM
- GI50 (SF-295; read-out: GI50): 0.19 µM
- GI50 (SF-295; read-out: pGI50 (converted)): 0.186 µM
- TGI (SF-295; read-out: pTGI (converted)): 0.871 µM
- GI50 (NCI-H322M): 6.76 µM
- LC50 (NCI-H322M): > 50.1 µM
- TGI (NCI-H322M; read-out: pTGI (converted)): 18.6 µM
- GI50 (NCI-H522): 4.47 µM
- LC50 (NCI-H522): 32.4 µM
- TGI (NCI-H522; read-out: pTGI (converted)): 12.3 µM
- GI50 (NCI-H23): 5.62 µM
- LC50 (NCI-H23): 26.9 µM
- TGI (NCI-H23; read-out: pTGI (converted)): 12.3 µM
- GI50 (NCI-H226): 5.89 µM
- LC50 (NCI-H226): 25.7 µM
- TGI (NCI-H226; read-out: pTGI (converted)): 12.3 µM
- GI50 (U-251): 0.417 µM
- LC50 (U-251): 19.5 µM
- TGI (U-251; read-out: pTGI (converted)): 7.76 µM
- GI50 (HL-60(TB)): 1.51 µM
- CC50 (HL-60(TB); [1]): 30.2 µM
- TGI (HL-60(TB); read-out: pTGI (converted)): 6.61 µM
- GI50 (NCI-H460): 1.32 µM
- LC50 (concentration killing 50% of cells) (NCI-H460): 16.2 µM
- TGI (NCI-H460; read-out: pTGI (converted)): 5.25 µM
- GI50 (ACHN): 2.75 µM
- LC50 (ACHN): 21.4 µM
- TGI (ACHN; read-out: pTGI (converted)): 9.33 µM
- GI50 (SF-268): 2.45 µM
- LC50 (SF-268): 21.4 µM
- TGI (SF-268; read-out: pTGI (converted)): 9.33 µM
- GI50 (HOP-62): 0.832 µM
- LC50 (HOP-62): 11 µM
- TGI (HOP-62; read-out: pTGI (converted)): 2.82 µM
- GI50 (BT-549): 1.05 µM
- LC50 (BT-549): 25.1 µM
- TGI (BT-549; read-out: pTGI (converted)): 9.12 µM
- GI50 (SK-MEL-28): 4.27 µM
- CC50 (SK-MEL-28; [1]): 22.9 µM
- TGI (SK-MEL-28; read-out: pTGI (converted)): 10.7 µM
- GI50 (COLO 205): 0.562 µM
- LC50 (COLO 205): 2.4 µM
- TGI (COLO 205; read-out: pTGI (converted)): 1.17 µM
- GI50 (EKVX): 2.09 µM
- LC50 (50% lethal concentration) (EKVX): 32.4 µM
- TGI (EKVX; read-out: pTGI (converted)): 10.7 µM
- GI50 (SW-620): 1.23 µM
- LC50 (SW-620): 14.1 µM
- TGI (SW-620; read-out: pTGI (converted)): 3.98 µM
- GI50 (T47D): 2.29 µM
- LC50 (T47D): 23.4 µM
- TGI (T47D; read-out: pTGI (converted)): 9.12 µM
- GI50 (PC-3): 0.741 µM
- CC50 (PC-3; [1]): 37.2 µM
- TGI (PC-3; read-out: pTGI (converted)): 10 µM
- GI50 (HCT-116): 3.24 µM
- LC50 (HCT-116): 21.9 µM
- TGI (HCT-116; read-out: pTGI (converted)): 9.77 µM
- GI50 (HCC 2998): 1.7 µM
- LC50 (HCC 2998): 22.4 µM
- TGI (HCC 2998; read-out: pTGI (converted)): 10 µM
- GI50 (SK-OV-3): 3.24 µM
- LC50 (SK-OV-3): > 50.1 µM
- TGI (SK-OV-3; read-out: pTGI (converted)): 18.2 µM
- GI50 (RXF 393): 0.0891 µM
- LC50 (50% lethal concentration) (RXF 393): 4.17 µM
- TGI (RXF 393; read-out: pTGI (converted)): 0.302 µM
- GI50 (SNB-75): 3.63 µM
- LC50 (SNB-75): 30.2 µM
- TGI (SNB-75; read-out: pTGI (converted)): 11.7 µM
